Screening data as filed in PubChem BioAssay.
OXTR agonist – activates the human oxytocin receptor; CHO-OTR cells, Fluo-8 calcium fluorescence; normalized: DMSO 0%, oxytocin 100%; activation, % at 3 µM; hit rate 0.32% among 320,000; P30559;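 active means activation above the mean of all tested compounds plus 3 SD, cutoff set per screening run, cut at about 20% in these data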;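 further: peak over basal fluorescence ratio from a 100 s FLIPR kinetic read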
Target sequence (P30559 whole entry, looked up): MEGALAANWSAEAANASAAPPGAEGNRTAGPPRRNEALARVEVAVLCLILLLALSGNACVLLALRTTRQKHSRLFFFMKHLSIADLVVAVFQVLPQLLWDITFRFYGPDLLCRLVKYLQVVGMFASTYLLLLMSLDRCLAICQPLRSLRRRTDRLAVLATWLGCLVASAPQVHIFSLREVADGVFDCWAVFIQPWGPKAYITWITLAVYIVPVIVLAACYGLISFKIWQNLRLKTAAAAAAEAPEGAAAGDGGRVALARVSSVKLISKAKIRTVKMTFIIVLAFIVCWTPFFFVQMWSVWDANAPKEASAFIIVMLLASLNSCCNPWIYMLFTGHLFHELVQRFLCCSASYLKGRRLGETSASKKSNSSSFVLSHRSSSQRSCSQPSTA
TAAR1 ag – agonists of human TAAR1; Q96RJ0; activation, % at 3 µM; hit rate 0.99% among 360,000; AID 624467; CHO RD-HGA16 TAAR1, Fluo-8 calcium fluorescence; vehicle wells 0%, saturating PEA agonist 100%;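 active means activation above the mean activation of all test compounds in the run plus 3 SD, cut at about 38% in these data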
Target sequence (Q96RJ0 whole entry, looked up): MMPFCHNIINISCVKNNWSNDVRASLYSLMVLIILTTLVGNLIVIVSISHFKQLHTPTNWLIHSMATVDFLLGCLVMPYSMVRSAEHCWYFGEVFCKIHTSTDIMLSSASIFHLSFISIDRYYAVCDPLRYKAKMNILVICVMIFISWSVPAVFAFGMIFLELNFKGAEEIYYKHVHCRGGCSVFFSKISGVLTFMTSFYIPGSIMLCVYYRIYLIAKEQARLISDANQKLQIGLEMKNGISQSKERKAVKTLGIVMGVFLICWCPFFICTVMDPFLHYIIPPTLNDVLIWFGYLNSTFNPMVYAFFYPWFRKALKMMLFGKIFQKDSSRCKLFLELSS
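Repeats: no replicates (n 1) | Material: CHO-derived RD-HGA16 cells with stable Gα16 and human TAAR1 | Technique: Kinetic Fluo-8 calcium fluorescence | Schedule: 17-24 h seeding, 75 min 37 °C dye, 30 min RT | Evaluation: % activation from peak over basal fluorescence ratio, DMSO-to-PEA scaled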
V1aR counter – counter-screen for oxytocin receptor agonists: human V1a receptor agonists. CHO-V1R cells, Fluo-8 calcium fluorescence, agonist mode; 0% DMSO, 100% 3 nM vasopressin. AID 2797. activation, % at 3 µM. hit rate 0.25% among 320,000. P37288;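 active means activation above the mean activation of all tested compounds plus 3 SD, per screening run, cut at about 20% in these data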;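 further: signal is peak over basal fluorescence ratio across a 100 second FLIPR read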
OXTR potentiator – potentiates the human oxytocin receptor response | hit rate 0.061% among 320,000 | activation, % at 3 µM | P30559 | AID 2445 | CHO-OTR cells, Fluo-8 calcium fluorescence, potentiator mode; 0% = oxytocin EC15, 100% = EC100;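 active means activation above that plate's cutoff, the mean activation of tested compounds plus 3 SD, cut at about 6.6% in these data, passing the limit was not always enough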;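 further: 100% uses oxytocin at 75 nM as the full agonist control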
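System: human OTR in CHO cells; Also added: sub-maximal oxytocin, roughly EC15; Timing: compound 6 min at room temperature before oxytocin, 100 s read; Technique: Fluo-8 intracellular calcium fluorescence, ex 470-495, em 515-575 nm; Controls: oxytocin EC15 low and EC100 high; Replication: singlicate.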
TAAR1 antag – antagonists of human TAAR1 | hit rate 1.5% among 360,000 | inhibition, % at 3 µM | CHO RD-HGA16 TAAR1, Fluo-8 calcium fluorescence, antagonist;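 active means inhibition above a per-plate cutoff, the mean inhibition of test compounds on that plate plus 3 SD, cut at about 49% in these data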;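 further: 0% = DMSO plus EC80 beta-PEA response and 100% = DMSO alone without agonist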
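System: RD-HGA16 CHO cells with stable hTAAR1 and Gα16 | Probe or stimulus: EC80 β-phenethylamine stimulus | Dosing: 3 µM, single point | Times: Dye loading 75 min at 37 °C, then 30 min room temperature | Measured by: Fluo-8 calcium-sensitive fluorescence | Read-out basis: % inhibition of agonist calcium response | Replicates: n of 1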
TAAR1 ag conf – confirmation of human TAAR1 agonists. activation, % at 3 µM. shares compounds with TAAR1 ag. CHO RD-HGA16 TAAR1, Fluo-8 calcium fluorescence; scaled: DMSO 0%, maximal phenethylamine 100%. hit rate 82% among 2,400. AID 651783;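 active means activation above a cutoff set at the run's mean compound activation plus 3 SD, cut at about 39% in these data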
Ga16 ag counter – counter-screen for TAAR1 agonists: nonselective agonists in parental cells; hit rate 50% among 2,400; CHO-Ga16 parental, Fluo-8 calcium fluorescence; normalized to maximal ATP response, DMSO zero; shares compounds with TAAR1 ag; AID 651787; activation, % at 3 µM;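 active means activation above the run cutoff, the mean activation over all tested wells plus 3 SD, cut at about 12% in these data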;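 further: 0% = DMSO wells and 100% = maximal ATP response on the peak over basal ratio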
TAAR1 desensitize – TAAR1 response desensitization, agonist counter-screen; shares compounds with TAAR1 ag; CHO RD-HGA16 hTAAR1, Fluo-8 calcium, beta-PEA response inhibition; inhibition, % at 3 µM; hit rate 46% among 2,400; AID 651951;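 active means inhibition above the run cutoff, the mean inhibition of all test compounds plus 3 SD, cut at about 49% in these data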;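 further: beta-PEA stimulus applied at its EC80; loss of beta-PEA calcium signal after compound pretreatment read as receptor desensitization; 0% = DMSO with beta-PEA at EC80 and 100% = DMSO alone without agonist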
Ga16 antag count – nonselective Ga16 antagonism, counter-screen. CHO-Ga16 ATP-induced calcium, Fluo-8 fluorescence. AID 651952. hit rate 39% among 2,400. shares compounds with TAAR1 ag. inhibition, % at 3 µM;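 active means inhibition above the plate's mean compound inhibition plus 3 SD, computed per plate, cut at about 22% in these data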;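 further: 0% = EC80 ATP with DMSO and 100% = DMSO wells without ATP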
* = called active by the depositor; nt = no result given. Hits are enriched below; roughly 2.3% of the tested compounds scored in any of these assays.

SMILES	OXTR agonist	TAAR1 ag	V1aR counter	OXTR potentiator	TAAR1 antag	TAAR1 ag conf	Ga16 ag counter	TAAR1 desensitize	Ga16 antag count
O=C(COC(=O)c1cccc(OC(F)F)c1)NC1CCCC1	-1	0	4	-12	-9	nt	nt	nt	nt
CN(CCc1ccccn1)C1CC(=O)N(c2ccc(Cl)cc2)C1=O (centres undefined)	1	68*	1	-19	7	17	0	-3	1
O=C(NNC(=S)NC(=O)c1ccccc1)c1ccc([N+](=O)[O-])cc1	34*	64*	33*	-22	27	70*	46*	19	22*
Cc1ccc(C)c(Cn2nnc(C(=O)Nc3ccc4c(c3)OCCO4)c2N)c1	39*	102*	29*	-21	67*	105*	55*	63*	30*
Cc1ccccc1-c1cc(C(=O)N/N=C/c2cccnc2)c2ccccc2n1	nt	0	nt	nt	0	nt	nt	nt	nt
CCCCn1c(Nc2ccccc2)nc2ccccc21	-2	45*	-1	-5	6	3	0	5	7
Nc1nc(N)c2cc(Sc3ccc(Cl)cc3)ccc2n1	nt	60*	nt	nt	28	65*	40*	56*	40*
O=C(Nc1ccc(C(F)(F)F)cc1)c1cc(-c2cccnc2)nc2ccc(Br)cc12	0	4	0	-5	10	nt	nt	nt	nt
O=C(Nc1ccc2c(c1)OCCO2)Nc1ccc2c(c1)OCO2	0	1	2	-2	3	nt	nt	nt	nt
O=C(NCCS(=O)(=O)NCCc1ccccc1)c1ccc2c(c1)OCO2	-1	nt	0	0	nt	nt	0	nt	7
CC1CCN(c2ncnc3c2cnn3Cc2ccc(Cl)cc2)CC1	6	51*	18	-10	25	38*	20*	26	15
COc1ccccc1C(=O)NCCC(=O)NCCC12CC3CC(CC(C3)C1)C2	-1	-4	3	-7	-25	nt	nt	nt	nt
COc1ccc(C2NC(=O)NC(C)=C2C(=O)OC2CCCCC2)cc1 (centres undefined)	nt	-2	nt	nt	-22	nt	nt	nt	nt
CC(c1ccccc1C(O)(c1ccccc1)c1ccccc1)N(C)C (centres undefined)	43*	114*	48*	-21	74*	113*	70*	98*	63*
Cc1ccc(NC(=O)c2ccc(NS(=O)(=O)c3cccc4cccnc34)cc2)cc1	1	nt	0	-8	nt	nt	nt	nt	nt
O=C(Nc1nc(-c2cccs2)cs1)c1ccc(S(=O)(=O)N2CCCC2)cc1	2	5	6	-10	29	nt	nt	nt	nt
Cc1cc(N2CCC(C)CC2)nc(NCc2ccccc2)n1	19	60*	8	-16	36	67*	34*	53*	31*
OC(CNCCc1ccc(C(F)(F)F)cc1)COc1cccc2ccccc12 (centres undefined)	6	60*	3	-14	22	60*	29*	64*	44*
Cc1cc(N2CCN(C(=O)OC(C)(C)C)C[C@H]2C)ccc1N1CCN(Cc2ccccc2)[C@@H](C)C1	nt	2	nt	nt	-21	nt	nt	nt	nt
COc1ccccc1CCNC(=O)C(=O)NCC1OCCN1S(=O)(=O)c1cccs1 (centres undefined)	3	72*	1	-13	-5	74*	1	36	16
CCOC(=O)C1=C(O)c2ccccc2C(=O)/C1=C\c1ccc(CC)cc1	3	nt	1	3	nt	nt	nt	nt	nt
CN(C[C@@H](Cc1cccc2ccccc12)N(C[C@H](Cc1ccccc1)N(CCc1ccccc1)N=O)N=O)N=O	-1	51*	0	-4	8	76*	3	18	8
CCc1nc2ccc(C(=O)Nc3ccc(OC)c(OC)c3)cn2c1N(C)CCC(C)C	nt	82*	nt	nt	6	99*	68*	38	9
Sc1ccccc1N=Cc1cccs1	nt	0	nt	nt	-7	nt	nt	nt	nt
NC(Cc1ccc(Cl)cc1)c1csc(NC(=O)NCCc2ccccc2)n1 (centres undefined)	nt	75*	nt	nt	68*	60*	30*	63*	51*
SMILES	OXTR agonist	TAAR1 ag	V1aR counter	OXTR potentiator	TAAR1 antag	TAAR1 ag conf	Ga16 ag counter	TAAR1 desensitize	Ga16 antag count
Cc1ccc2c(c1)[C@H]1[C@H](CO2)[C@H](c2ccccc2)[C@]2(C)C(=O)N(Cc3ccc(F)cc3)CC(=O)N12	11	62*	12	-10	34	29	19*	17	19
Cc1cc(C(=O)Cn2cncn2)c(C)n1CCc1ccc(F)cc1	1	31	3	-15	3	nt	nt	nt	nt
O=C(Cn1sc2ccccc2c1=O)Nc1ccc(F)cc1	nt	55*	nt	nt	17	59*	39*	33	22*
CC1NC(C)(C)Cc2c1ccc1ccccc21 (centres undefined)	1	0	0	-9	-15	nt	nt	nt	nt
CC(C)[C@H](NC(=O)C1CCCC1)C(=O)N1CCC[C@H]1C(=O)NCc1ccccc1	nt	0	nt	nt	-15	nt	nt	nt	nt
CC(C)(NS(=O)(=O)OCC(Cl)(Cl)Cl)c1ccccc1	-2	5	-1	3	6	nt	nt	nt	nt
O=C(CC(=O)N/N=C\c1ccc([N+](=O)[O-])cc1)NCCc1ccccc1	0	7	0	-8	9	nt	nt	nt	nt
CN(C)c1ccc(C=NCC2COc3ccccc3O2)cc1 (centres undefined)	1	75*	5	-12	13	82*	4	59*	7
COc1ccccc1-c1cc(C2CC2)nc(N)c1C#N	-2	35	0	-5	-21	nt	nt	nt	nt
CCCN1C(=O)c2[nH]nc(-c3ccccc3)c2C1c1ccc(F)cc1 (centres undefined)	nt	1	nt	nt	-44	nt	nt	nt	nt
Cc1ccc(NC(=O)CNNC(=O)c2cccc([N+](=O)[O-])c2)cc1[N+](=O)[O-]	2	2	0	-3	12	nt	nt	nt	nt
CC(C)CCN1C(Nc2ccccc2)=NC[C@@H]1CC(C)C	1	8	1	1	-3	nt	nt	nt	nt
Cc1cc(C)cc(NC(=O)N2CCc3ccccc3C2)c1	nt	58*	nt	nt	11	67*	-1	11	3
